Consider 28 compounds from ChEMBL document CHEMBL3112497, “Functionally Optimized Neuritogenic Farinosone C Analogs: SAR-Study and Investigations on Their Mode of Action” (ACS Med Chem Lett, 2014).

Data set [1] relates to PC-12. Briefly: Neuritogenic activity in rat PC12 cells assessed as induction of neuronal differentiation at 50 uM after 2 days by Giemsa staining-based phase contrast microscopic analysis. In kind it is functional, cell-based. In outline: (§1)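 PC12 neurite outgrowth assay (modified procedure) with 2-day incubation; compounds at 50, 20, 10, 5 or 1 μM. Positive control NGF 20 ng mL-1, solvent control DMSO 0.1%. Mean ± SEM, n = 3; unpaired t test, 95% confidence interval.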

Data set [2] has as its system PC-12. Briefly: Neuritogenic activity in rat PC12 cells at 100 nM. Type of data set: functional, cell-based.
Data set [3] relates to PC-12. Put plainly: Neuritogenic activity in rat PC12 cells assessed as induction of neuronal differentiation at 20 uM after 2 days by Giemsa staining-based phase contrast microscopic analysis. Type of data set: functional, cell-based. The method in brief:
as §1

For data set [4], the system named is U-937. Put plainly: Inhibition of anandamide membrane transporter in human U937 cells assessed as inhibition of [3H]-AEA uptake at 10 uM preincubated for 10 to 30 mins followed by [3H]-AEA addition measured after 5 mins by liquid scintillation counting analysis relative to control. Type of data set: cell-based.
The nature of data set [5]: Inhibition of anandamide membrane transporter in human U937 cells assessed as inhibition of [3H]-AEA uptake preincubated for 10 to 30 mins followed by [3H]-AEA addition measured after 5 mins by liquid scintillation counting analysis. Type of data set: cell-based. The following applies: u-937. In outline:
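[3H]AEA transport in human U937 leukemic monocyte lymphoma cells; EC50 and maximal inhibition taken from concentration-dependent curves, n = 3–5.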

In data set [6] the test system is PC-12. Briefly: Neuritogenic activity in rat PC12 cells assessed as induction of neuronal differentiation at 1 uM after 2 days by Giemsa staining-based phase contrast microscopic analysis. Type of data set: functional, cell-based. The method in brief:
as §1

A short description of data set [7]: Cytotoxicity against rat PC12 cells at 1 uM. Type of data set: cell-based. The following applies: pc-12, 1 µM.
Data set [8] is described as follows: Cytotoxicity against rat PC12 cells at 10 uM. In kind it is cell-based. To be noted: pc-12, 10 µM.
In data set [9] the target is T1, Fatty-acid amide hydrolase 1 (Homo sapiens) (UniProt O00519).
T1 sequence (whole entry): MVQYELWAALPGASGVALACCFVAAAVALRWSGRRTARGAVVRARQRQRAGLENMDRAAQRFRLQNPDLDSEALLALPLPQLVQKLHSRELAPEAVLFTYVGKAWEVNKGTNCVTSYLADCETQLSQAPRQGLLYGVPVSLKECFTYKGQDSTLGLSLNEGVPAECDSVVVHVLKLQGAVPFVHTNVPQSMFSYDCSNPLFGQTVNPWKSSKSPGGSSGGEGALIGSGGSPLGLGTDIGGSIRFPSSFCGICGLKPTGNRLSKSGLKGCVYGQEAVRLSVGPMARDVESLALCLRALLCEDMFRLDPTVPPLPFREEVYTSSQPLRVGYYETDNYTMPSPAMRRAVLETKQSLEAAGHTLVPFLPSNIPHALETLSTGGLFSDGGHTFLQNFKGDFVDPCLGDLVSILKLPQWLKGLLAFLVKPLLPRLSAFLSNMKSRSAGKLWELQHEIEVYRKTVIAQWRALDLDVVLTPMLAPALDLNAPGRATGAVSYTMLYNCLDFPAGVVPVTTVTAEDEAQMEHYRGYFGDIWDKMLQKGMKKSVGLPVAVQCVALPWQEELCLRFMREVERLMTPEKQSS
Briefly: Inhibition of FAAH (unknown origin) at 1 uM. The method in brief: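 FAAH activity measured with compounds at 1 μM.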

The target of another data set is Cannabinoid receptor 1 (Homo sapiens, UniProt P21554). Put plainly: Displacement of [3H]-CP55940 from human CB1 receptor expressed in CHO cell membranes after 90 mins by scintillation counting analysis. In outline: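 Membranes from CHO cells stably transfected with human CB1 incubated 90 min at 30 °C with varying compound concentrations and 0.5 nM [3H]-CP55940; WIN55,212-2 as positive control. Mean ± SD, n = 2–3.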
On the technique in general: Displacement assays read how much labelled ligand stays bound in the presence of the test substance.

The test system of data set [10] is PC-12. Briefly: Neuritogenic activity in rat PC12 cells assessed as induction of neuronal differentiation at 10 uM after 2 days by Giemsa staining-based phase contrast microscopic analysis. In kind it is functional, cell-based. The method in brief:
as §1

Data set [11] has as its system U-937. Put plainly: Potency index, ratio of UCM707 EC50 to compound EC50 for anandamide membrane transporter in human U937 cells. In kind it is cell-based.
In data set [12] the test system is PC-12. Briefly: Neuritogenic activity in rat PC12 cells in presence of CB1 antagonist rimonabant/AM251. Type of data set: functional, cell-based. In outline: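 PC12 cells co-treated with the CB1 antagonists rimonabant (1 μM and 100 nM) or AM251 (3 μM and 100 nM) alongside the differentiation-inducing compound, in the neurite outgrowth assay.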
The nature of data set [13]: Cytotoxicity against rat PC12 cells at 50 uM. In kind it is cell-based. To be noted: pc-12, 50 µM.
Data set [14] concerns PC-12. Briefly: Neuritogenic activity in rat PC12 cells assessed as induction of neuronal differentiation at 5 uM after 2 days by Giemsa staining-based phase contrast microscopic analysis. Type of data set: functional, cell-based. In outline: as §1

SMILES strings stand for the structures. pEC50, pKi: −log10 of the molar value. The source made the active and inactive calls. The rule behind the calls is not given here.

Cannabinoid receptor 1, sequence (P21554 whole entry): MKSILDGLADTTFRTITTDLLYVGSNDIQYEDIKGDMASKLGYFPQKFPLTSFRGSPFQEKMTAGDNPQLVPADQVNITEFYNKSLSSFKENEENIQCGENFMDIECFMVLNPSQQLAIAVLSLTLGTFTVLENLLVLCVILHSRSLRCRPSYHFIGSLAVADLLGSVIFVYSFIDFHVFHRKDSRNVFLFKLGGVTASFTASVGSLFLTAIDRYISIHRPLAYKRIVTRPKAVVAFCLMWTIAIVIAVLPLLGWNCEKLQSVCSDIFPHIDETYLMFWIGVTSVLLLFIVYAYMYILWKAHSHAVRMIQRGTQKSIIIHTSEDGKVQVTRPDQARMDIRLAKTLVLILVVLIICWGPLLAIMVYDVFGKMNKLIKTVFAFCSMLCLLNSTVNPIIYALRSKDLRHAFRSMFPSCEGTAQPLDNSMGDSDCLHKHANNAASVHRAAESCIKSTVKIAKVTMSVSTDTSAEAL

Take `CCC(=O)N[C@@H](CO)Cc1ccc(O)cc1`: in the data set on PC-12 [1], the result was inactive.

As to `CCCN[C@H](CO)Cc1ccc(O)cc1`, in the data set on PC-12 [1], the outcome was inactive.

Take `CCCCC/C=C\C/C=C\C/C=C\C/C=C\CCC(C)C(=O)NCCF` (configuration not stated): the outcome in the data set on PC-12 [2] was inactive.

For `CCC(=O)N[C@H](CO)Cc1ccc(O)cc1`, in the data set on PC-12 [1], the result was Active.

`CCC(=O)N[C@H](CO)Cc1ccc(OC)cc1`: the result in the data set on PC-12 [1] was inactive.

Turning to `CC(/C=C/C(=O)NC(CO)Cc1ccc(O)cc1)=C\C(C)CC(=O)O` (configuration not stated), the outcome with PC-12 [3] was Active.

Regarding `CC/C=C\C/C=C\C/C=C\CCCCCCCCN[C@H](CO)Cc1ccc(O)cc1`, in the data set with U-937 [4], the Imax worked out at 60%. Besides, the pEC50 (in general, the negative decadic logarithm of the EC50, by convention in mol/L) in data set [5] was 6.02. Also, in the data set on PC-12 [6], the result was inactive. Moreover, the Activity result is given as “Non-toxic” in data set [7] and “Toxic” in data set [8].

As for `CCCCCCCCC(=O)N[C@H](CO)Cc1ccc(O)cc1`, in the data set with PC-12 [1], the outcome was inactive.

On to `CCC(=O)N[C@@H](Cc1ccc(O)cc1)C(=O)O`, for which the inhibition – broadly, how much of the control response was suppressed – in [9] was “Active”. In the data set with U-937 [4], the inhibition was 20%. Further, the outcome in the data set with PC-12 [1] was Active.

Regarding `CCCCC/C=C\C/C=C\C/C=C\C/C=C\CCCC(=O)NCCc1ccoc1`, the Imax with U-937 [4] came out at 80%. The pEC50 in data set [5] is 5.74.

As for `CC(C)(C)C(=O)N[C@H](CO)Cc1ccc(O)cc1`, in the data set with PC-12 [1], the outcome was inactive.

`CC(C)C(=O)N[C@H](CO)Cc1ccc(O)cc1`: in the data set on PC-12 [1], the outcome was inactive.

As to `OCCCCCCCCCCCCCCCN[C@H](CO)Cc1ccc(O)cc1`, the negative logarithm of the Ki (pKi) (usually the Ki on a negative log10 scale, so that one unit is a factor of ten) at Cannabinoid receptor 1 is 6.28. In the data set on PC-12 [6], the result was inactive. The Activity entry is “Non-toxic” in data set [7] and “Toxic” in [8].

Consider `O=C(CCCCCCCO)N[C@H](CO)Cc1ccc(O)cc1`, for which the inhibition result in data set [9] is “Active”. The inhibition with U-937 [4] worked out at 20%. For the same compound, the result with PC-12 [10] and with PC-12 [1] was Active.

As to `CCCCC/C=C\C/C=C\CCCCCCCCN[C@H](CO)Cc1ccc(O)cc1`, the Imax with U-937 [4] is 51%. The pEC50 in [5] is 6.01. Also, the outcome in the data set with PC-12 [6] was inactive. Besides, the Activity entry is “Non-toxic” in [7] and “Toxic” in data set [8].

Turning to `CCC(=O)N[C@H](CO)Cc1ccccc1`, in the data set on PC-12 [1], the outcome was inactive.

As to `CCCCC/C=C\C/C=C\CCCCCCCC(=O)N[C@H](CO)Cc1ccc(O)cc1`, the Ratio EC50 with U-937 [11] was determined as 10. Moreover, the Imax in the data set with U-937 [4] was 52%. Further, the negative logarithm of the EC50 (pEC50) in [5] was 6.64. In addition, the outcome with PC-12 [12] and with PC-12 [10] was Active. Further, at Cannabinoid receptor 1, the negative-log Ki (pKi) was 6.09.

As to `CCC(=O)N[C@H](COC)Cc1ccc(O)cc1`, in the data set with PC-12 [1], the result was inactive.

Turning to `O=C(CCCc1cn(C23CC4CC(CC(C4)C2)C3)nn1)N[C@H](CO)Cc1ccc(O)cc1`, the outcome with PC-12 [1] was inactive.

Turning to `O=C(N[C@H](CO)Cc1ccc(O)cc1)c1ccccc1`, the inhibition entry in data set [9] was “Active”. Moreover, in the data set with U-937 [4], the inhibition is 20%. Further, the Activity result in data set [13] was “Non-toxic”.

Turning to `CCC(=O)N[C@H](COC)Cc1ccc(OC)cc1`, in data set [9], the inhibition result was “Active”. Moreover, the inhibition in the data set on U-937 [4] came out at 20%. In the data set on PC-12 [1], the outcome was inactive.

In the case of `CCC(=O)N[C@H](CO)Cc1ccc(OC(=O)CC)cc1`, in the data set on PC-12 [1], the outcome was inactive.

In the case of `O=C(CCC(=O)N[C@@H](CO)Cc1ccc(O)cc1)N[C@H](CO)Cc1ccc(O)cc1`, the inhibition result in data set [9] was “Active”. In addition, the inhibition in the data set on U-937 [4] stood at 20%. For the same compound, the result in the data set on PC-12 [1] was Active.

On to `CCC(=O)N[C@H](COC(=O)CC)Cc1ccc(O)cc1`, for which, in the data set with PC-12 [1], the result was inactive.

On to `CCCCCCCCCCCCCCCCN[C@H](CO)Cc1ccc(O)cc1`, for which the outcome in the data set on PC-12 [6] was inactive. Moreover, the Activity result in data set [7] is “Non-toxic”; in data set [8], “Toxic”.

On to `CCC(=O)NCCc1ccc(O)cc1`, for which the Activity result in data set [13] is “Toxic”. The result with PC-12 [1] was inactive.

Turning to `CCC(=O)NCCc1ccc(O)c(O)c1`, the outcome in the data set on PC-12 [14] was inactive. Besides, in data set [13], the Activity result is “Toxic”.

On to `O=C(CCCCCCCCCCCCCCO)N[C@H](CO)Cc1ccc(O)cc1`, for which, in the data set on U-937 [4], the Imax turned out to be 73%. Moreover, the negative-log EC50 (pEC50) in data set [5] is 6.12. The result in the data set with PC-12 [10] was inactive.
